The source of these data is ChEMBL document CHEMBL3588845, “Protozoan Parasite Growth Inhibitors Discovered by Cross-Screening Yield Potent Scaffolds for Lead Discovery” (J Med Chem, 2015).

The test system of data set [1] is Leishmania major. Nature of the data set: Antiparasite activity against luciferase-expressing Leishmania major amastigotes isolated from infected in mouse RAW264.7 cells assessed as growth inhibition incubated for 96 hrs by luciferase reporter gene assay. The conditions noted are these: RAW264.7, 96 h. It counts as functional, organism-based.
Data set [2] can be described thus: Toxicity against human HepG2 cells incubated for 48 hrs by MTT assay. The class given is cell-based. The conditions noted are these: read-out: TC50. (Tetrazolium dyes change colour on reduction, which living cells bring about.)
Data set [3] relates to Plasmodium falciparum. The data set can be described thus: Antiparasite activity against Plasmodium falciparum D6 assessed as growth inhibition incubated for 72 hrs by SYBR green fluorescence assay. The following applies: D6, 72 h. The class given is functional, organism-based.
Data set [4] deals with Leishmania major. Nature of the data set: Antiparasite activity against Leishmania major promastigotes assessed as growth inhibition incubated for 44 hrs by alamar blue dye based fluorescence assay. It counts as functional, organism-based.
Data set [5] concerns Trypanosoma cruzi. The data set can be described thus: Antiparasite activity against Trypanosoma cruzi Tulahuen expressing beta-galactosidase assessed as growth inhibition at 10 uM incubated for 96 hrs by CPRG dye based assay. It counts as functional. The following applies: read-out: GI.
The test system of data set [6] is Trypanosoma brucei. Nature of the data set: Antiparasite activity against Trypanosoma brucei 427 assessed as growth inhibition incubated for 48 hrs by PrestoBlue based fluorescence assay. The class given is functional, organism-based. The following applies: Trypanosoma brucei, 427, 48 h.
Data set [7] relates to Trypanosoma cruzi. Nature of the data set: Antiparasite activity against Trypanosoma cruzi Tulahuen expressing beta-galactosidase assessed as growth inhibition incubated for 96 hrs by CPRG dye based assay. It counts as functional, organism-based.
Data set [8] can be described thus: Aqueous solubility of the compound. It counts as physicochemical. The following applies: buffer. Put shortly: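 Aqueous solubility measured as thermodynamic solubility.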
Data set [9] concerns Plasmodium falciparum. The data set can be described thus: Antiparasite activity against drug resistant Plasmodium falciparum C235 assessed as growth inhibition incubated for 72 hrs by SYBR green fluorescence assay. It counts as functional, organism-based. The following applies: C235, 72 h.
Data set [10] can be described thus: Protein binding in plasma (unknown origin) assessed as fraction unbound. The class given is ADME, cell-free.
Data set [11] relates to Plasmodium falciparum. Nature of the data set: Antiparasite activity against drug resistant Plasmodium falciparum W2 assessed as growth inhibition incubated for 72 hrs by SYBR green fluorescence assay. The class given is functional, organism-based. The conditions noted are these: W2, 72 h.
Data set [12] has as its system Hepatocyte. Nature of the data set: Intrinsic clearance in rat hepatocytes assessed per 10^6 cells. The class given is ADME, cell-based.

Regarding `CN1CCN(S(=O)(=O)c2ccc(-c3ccc4ncnc(Nc5ccc(OCc6cccc(F)c6)c(Cl)c5)c4c3)cc2)CC1`, the EC50 in data set [1] is 1600 nM; in data set [3], 27 nM; in [4], 2800 nM. Besides, in data set [2], the CC50 at 48 h is above 15000 nM. Besides, the inhibition of growth at 10 µM in data set [5] stood at 60%.

For `O=S(=O)(c1ccc(-c2ccc3ncnc(Nc4ccc(OCc5ccccc5)c(Cl)c4)c3c2)cc1)N1CCOCC1`, the EC50 in data set [1] is above 15000 nM; in data set [3], 260 nM; in data set [6], 1400 nM; in data set [4], 500 nM. The CC50 at 48 h in data set [2] was above 15000 nM. The inhibition of growth at 10 µM in [5] is 9.5%.

As to `O=S(=O)(c1ccc(-c2ccc3nccc(Nc4ccc(OCc5ccccc5)c(Cl)c4)c3c2)cc1)N1CCOCC1`, the EC50 stood at 3400 nM in [1]; 49000 nM in [7]; 32 nM in data set [3]; 2100 nM in [6]; 200 nM in data set [4]; 54 nM in data set [9]. Moreover, in [11], the EC50 came out at 110 nM. Besides, in data set [2], the CC50 at 48 h is above 5000 nM. The compound further had a solubility in data set [8] below 1 µM. The Fu in data set [10] is given as below 1%. In addition, in [12], the CLH is 13.93 µL/min.

Turning to `CN1CCCN(S(=O)(=O)c2ccc(-c3ccc4c(Nc5ccc(OCc6cccc(F)c6)c(Cl)c5)cnnc4c3)cc2)CC1`, the EC50 in data set [1] came to 240 nM; in data set [7], 49000 nM; in data set [3] it was 3 nM; in data set [6] it was 210 nM; in data set [4], 6400 nM; in data set [9] it was 5 nM. The EC50 in data set [11] is 13 nM. In addition, the CC50 at 48 h in data set [2] was found to be 15000 nM. This compound also displayed a solubility in data set [8] below 1 µM. In addition, the Fu in [10] is below 1%. Also, the CLH in data set [12] was 36.72 µL/min.

The EC50 is the midpoint of the concentration-response curve. Usually solubility stands for how much of the substance goes into solution per volume. A higher solubility goes with a readily soluble substance.
